Assay results taken from ChEMBL document CHEMBL3124806, “Imidazopyridine-fused [1,3]-diazepinones: synthesis and antiproliferative activity” (Eur J Med Chem, 2014).

Key:
[1] = organism: Ovis aries; experiment: Inhibition of sheep brain tubulin polymerization at 100 uM after 40 mins by DAPI staining-based fluorescence assay
Outline: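 Microtubular protein was purified from sheep brain by two assembly/disassembly cycles (37 °C/0 °C) in MES buffer (100 mM MES pH 6.6, 1 mM EGTA, 0.5 mM MgCl₂). Compound in DMSO was added to 10 µM tubulin with 10 µM DAPI and incubated 40 min at RT. GTP (1 mM) was then added, and assembly was followed by DAPI fluorescence at 37 °C.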

[2] = system: MDA-MB-468; experiment: Cytotoxicity against human MDA-MB-468 cells assessed as cell growth at 10 uM after 48 hrs by SRB assay relative to untreated control; type: functional; details: MDA-MB-468, 48 h, read-out: Activity
Outline: (§1)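 NCI-60 one-dose screen: each agent added at 10 µM, cultures incubated 48 h. Endpoint by sulforhodamine B protein-binding dye read spectrophotometrically; growth expressed as percent of untreated control cells.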

[3] = system: MDA-MB-231; experiment: Cytotoxicity against human MDA-MB-231 cells assessed as cell growth at 10 uM after 48 hrs by SRB assay relative to untreated control; type: functional; details: MDA-MB-231, 48 h, read-out: Activity; outline: as §1
[4] = system: MCF7; experiment: Cytotoxicity against human MCF7 cells assessed as cell growth at 10 uM after 48 hrs by SRB assay relative to untreated control; type: functional; details: MCF7, 48 h, read-out: Activity
Outline: (§2)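 NCI-60 panel screen at a single concentration of 10 μM with 48 h incubation. Cell density measured by sulforhodamine B protein-binding dye and read spectrophotometrically. Growth expressed as percent of untreated control cells.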

[5] = Cytotoxicity against human UO31 cells assessed as cell growth at 10 uM after 48 hrs by SRB assay relative to untreated control; type: functional; details: UO-31, 48 h, read-out: Activity
Outline: (§3)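 NCI-60 single-dose screen. Compounds were added to the cultures at 10 μM and incubated for 48 h. The end point was sulforhodamine B protein staining read spectrophotometrically. Growth is reported as percent of untreated control cells.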

[6] = system: TK-10; experiment: Cytotoxicity against human TK10 cells assessed as cell growth at 10 uM after 48 hrs by SRB assay relative to untreated control; type: functional; details: TK-10, 48 h, read-out: Activity; outline: as §3
[7] = system: SN12C; experiment: Cytotoxicity against human SN12C cells assessed as cell growth at 10 uM after 48 hrs by SRB assay relative to untreated control; type: functional; details: read-out: Activity; outline: as §3
[8] = system: CAKI-1; experiment: Cytotoxicity against human Caki1 cells assessed as cell growth at 10 uM after 48 hrs by SRB assay relative to untreated control; type: functional; details: CAKI-1, 48 h, read-out: Activity; outline: as §2
[9] = system: ACHN; experiment: Cytotoxicity against human ACHN cells assessed as cell growth at 10 uM after 48 hrs by SRB assay relative to untreated control; type: functional; details: read-out: Activity; outline: as §2
[10] = system: OVCAR-8; experiment: Cytotoxicity against human OVCAR8 cells assessed as cell growth at 10 uM after 48 hrs by SRB assay relative to untreated control; type: functional; details: OVCAR-8, 48 h, read-out: Activity; outline: as §1
[11] = Cytotoxicity against human OVCAR5 cells assessed as cell growth at 10 uM after 48 hrs by SRB assay relative to untreated control; type: functional; details: OVCAR-5, 48 h, read-out: Activity; outline: as §1
[12] = system: IGROV-1; experiment: Cytotoxicity against human IGROV1 cells assessed as cell growth at 10 uM after 48 hrs by SRB assay relative to untreated control; type: functional; details: IGROV-1, 48 h, read-out: Activity; outline: as §2
[13] = system: SK-MEL-5; experiment: Cytotoxicity against human SK-MEL-5 cells assessed as cell growth at 10 uM after 48 hrs by SRB assay relative to untreated control; type: functional; details: SK-MEL-5, 48 h, read-out: Activity; outline: as §3
[14] = system: SK-MEL-28; experiment: Cytotoxicity against human SK-MEL-28 cells assessed as cell growth at 10 uM after 48 hrs by SRB assay relative to untreated control; type: functional; details: SK-MEL-28, 48 h, read-out: Activity; outline: as §3
[15] = system: SK-MEL-2; experiment: Cytotoxicity against human SK-MEL-2 cells assessed as cell growth at 10 uM after 48 hrs by SRB assay relative to untreated control; type: functional; details: SK-MEL-2, 48 h, read-out: Activity; outline: as §1
[16] = system: MDA-MB-435; experiment: Cytotoxicity against human MDA-MB-435 cells assessed as cell growth at 10 uM after 48 hrs by SRB assay relative to untreated control; type: functional; details: MDA-MB-435, 48 h, read-out: Activity; outline: as §1
[17] = system: M14; experiment: Cytotoxicity against human M14 cells assessed as cell growth at 10 uM after 48 hrs by SRB assay relative to untreated control; type: functional; details: M14, 48 h, read-out: Activity; outline: as §2
[18] = system: SNB-19; experiment: Cytotoxicity against human SNB19 cells assessed as cell growth at 10 uM after 48 hrs by SRB assay relative to untreated control; type: functional; details: SNB-19, 48 h, read-out: Activity; outline: as §3
[19] = system: SF-539; experiment: Cytotoxicity against human SF539 cells assessed as cell growth at 10 uM after 48 hrs by SRB assay relative to untreated control; type: functional; details: SF-539, 48 h, read-out: Activity; outline: as §1
[20] = system: HT-29; experiment: Cytotoxicity against human HT-29 cells assessed as cell growth at 10 uM after 48 hrs by SRB assay relative to untreated control; type: functional; details: HT-29, 48 h, read-out: Activity; outline: as §2
[21] = system: HCC 2998; experiment: Cytotoxicity against human HCC2998 cells assessed as cell growth at 10 uM after 48 hrs by SRB assay relative to untreated control; type: functional; details: HCC 2998, 48 h, read-out: Activity; outline: as §2
[22] = system: NCI-H522; experiment: Cytotoxicity against human NCI-H522 cells assessed as cell growth at 10 uM after 48 hrs by SRB assay relative to untreated control; type: functional; details: NCI-H522, 48 h, read-out: Activity; outline: as §1
[23] = system: NCI-H460; experiment: Cytotoxicity against human NCI-H460 cells assessed as cell growth at 10 uM after 48 hrs by SRB assay relative to untreated control; type: functional; details: NCI-H460, 48 h, read-out: Activity; outline: as §1
[24] = system: NCI-H226; experiment: Cytotoxicity against human NCI-H226 cells assessed as cell growth at 10 uM after 48 hrs by SRB assay relative to untreated control; type: functional; details: NCI-H226, 48 h, read-out: Activity; outline: as §1
[25] = system: A549; experiment: Cytotoxicity against human A549 cells assessed as cell growth at 10 uM after 48 hrs by SRB assay relative to untreated control; type: functional; details: A549, 48 h, read-out: Activity; outline: as §2
[26] = system: RPMI-8226; experiment: Cytotoxicity against human RPMI8226 cells assessed as cell growth at 10 uM after 48 hrs by SRB assay relative to untreated control; type: functional; details: RPMI-8226, 48 h, read-out: Activity; outline: as §1
[27] = system: HL-60(TB); experiment: Cytotoxicity against human HL-60(TB) cells assessed as cell growth at 10 uM after 48 hrs by SRB assay relative to untreated control; type: functional; details: HL-60, 48 h, read-out: Activity
Outline: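 NCI-60 human tumour cell line panel; a single 10 µM concentration was added to the cultures and incubated 48 h. Endpoint was sulforhodamine B protein-binding dye read spectrophotometrically, with growth reported as percent of untreated control cells.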

[28] = system: CCRF-CEM; experiment: Cytotoxicity against human CCRF-CEM cells assessed as cell growth at 10 uM after 48 hrs by SRB assay relative to untreated control; type: functional; details: read-out: Activity; outline: as §2

| SMILES | inhibition [1] | growth at 10 µM [2] | growth at 10 µM [3] | growth at 10 µM [4] | growth at 10 µM [5] | growth at 10 µM [6] | growth at 10 µM [7] | growth at 10 µM [8] | growth at 10 µM [9] | growth at 10 µM [10] | growth at 10 µM [11] | growth at 10 µM [12] | growth at 10 µM [13] | growth at 10 µM [14] | growth at 10 µM [15] | growth at 10 µM [16] | growth at 10 µM [17] | growth at 10 µM [18] | growth at 10 µM [19] | growth at 10 µM [20] | other results |
| --- | --- | --- | --- | --- | --- | --- | --- | --- | --- | --- | --- | --- | --- | --- | --- | --- | --- | --- | --- | --- | --- |
| C[C@H]1NC(c2ccc(Br)cc2)=Nc2nc3ccccn3c2C1=O | 26% | 102% | 74% | 65.1% | 51.5% | 98.3% | 94.6% | 93.2% | 94% | 94.5% | 98.2% | 81.1% | 94.2% | 97.5% | 81.8% | 95.4% | 99.2% | 92.5% | 95.5% | 104% | growth at 10 µM [21]: 112%; growth at 10 µM [22]: 79.2%; growth at 10 µM [23]: 101%; growth at 10 µM [24]: 85.7%; growth at 10 µM [25]: 99.6%; growth at 10 µM [26]: 91%; growth at 10 µM [27]: 91.1%; growth at 10 µM [28]: 96.9% |
| COc1ccc(C2=Nc3nc4ccccn4c3C(=O)[C@H](C)N2)cc1 | 20% | 76.5% | 84.9% | 72% | 55.6% | 99.2% | 97.7% | 93.5% | 83.8% | 97.4% | 101% | 89.3% | 100% | 105% | 83.4% | 90.2% | 95.4% | 99.1% | 97.3% | 98.5% | growth at 10 µM [21]: 97.8%; growth at 10 µM [22]: 87.4%; growth at 10 µM [23]: 105%; growth at 10 µM [24]: 86.9%; growth at 10 µM [25]: 106%; growth at 10 µM [26]: 88.5%; growth at 10 µM [27]: 90.6%; growth at 10 µM [28]: 91.7% |
